# Laboratory results reported in ChEMBL document CHEMBL4699441, “Identification and Preclinical Evaluation of the Bicyclic Pyrimidine γ-Secretase Modulator BMS-932481” (ACS Med Chem Lett, 2019).
# The source made the active and inactive calls. The rule behind the calls is not given here.
# Tests used:
# [1] = Efflux ratio of permeability in human Caco2 cells; type: ADME, cell-based; details: caco-2
# [2] = Reduction in amyloid beta (1 to 42) secretion in brain in triple transgenic LaFerla mouse at 30 mg/kg, po measured after 3 hrs relative to control; type: functional
# How it was run: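 Triple transgenic LaFerla mice (APP Swedish, MAPT P301L, PSEN1 M146V) given 30 mg/kg po; brain Aβ1-42 measured 3 h postdose; n = 3.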
# [3] = Hepatotoxicity in rat at 100 mg/kg, po administered for 2 week; type: toxicity, organism-based; details: in vivo, 336 h, time 2 weeks
# How it was run: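 Rats given oral doses of 10, 30 or 100 mg/kg daily for 2 weeks in a repeat-dose toxicity study.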
# [4] = molecular target: Gamma-secretase (Homo sapiens) (UniProt Q96BI3+Q9NZ42+Q8WW43+P49768+Q92542+P49810); test: Modulation of gamma-secretase in human H4 cells overexpressing APP incubated assessed as increase in amyloid beta (1 to 38) secretion for 24 hrs by MALDI-TOF mass spectrometric analysis; type: cell-based; details: filed as modulator
# How it was run: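 H4-APPsw cells treated with compound; secreted Aβ species quantified by mass spectrometry; total Aβ1-x checked by ELISA up to 10 μM.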
# [5] = Fraction unbound in cynomolgus monkey plasma measured after 24 hrs by LC-MS/MS analysis; type: ADME, cell-free, Macaca fascicularis
# [6] = Volume of steady state distribution in Sprague-Dawley rat at 2 mg/kg, iv measured up to 24 hrs by LC-MS/MS analysis; type: ADME, organism-based; details: in vivo
# How it was run: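 Sprague–Dawley rats; 2 mg/kg given as 5 min iv infusion in 9:1 PEG:EtOH; n = 5; volume of distribution at steady state.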
# Cytochrome P450 2C8 = molecular target: T1, Cytochrome P450 2C8 (Homo sapiens, UniProt P10632); test: Inhibition of CYP2C8 in human liver microsomes; type: ADME
# T1 sequence (P10632 whole entry): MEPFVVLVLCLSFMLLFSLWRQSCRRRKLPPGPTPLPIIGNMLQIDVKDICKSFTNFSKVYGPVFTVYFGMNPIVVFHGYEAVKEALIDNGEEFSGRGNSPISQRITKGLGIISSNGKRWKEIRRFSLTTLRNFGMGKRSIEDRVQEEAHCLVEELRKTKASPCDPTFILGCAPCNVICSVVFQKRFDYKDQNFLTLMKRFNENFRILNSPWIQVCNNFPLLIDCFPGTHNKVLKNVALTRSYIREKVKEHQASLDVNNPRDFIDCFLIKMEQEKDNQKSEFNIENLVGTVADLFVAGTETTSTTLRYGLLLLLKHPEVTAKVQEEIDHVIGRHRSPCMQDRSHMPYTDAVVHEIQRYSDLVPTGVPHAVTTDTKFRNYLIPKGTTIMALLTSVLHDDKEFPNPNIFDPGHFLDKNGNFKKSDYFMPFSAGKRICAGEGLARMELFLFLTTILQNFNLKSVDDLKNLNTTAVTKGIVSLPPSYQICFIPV
# Brain = test: Antialzheimer activity in rat brain assessed as reduction in amyloid beta (1 to 42) AUC at 10 mg/kg measured after 24 hrs relative to control; type: functional; parameters: scale not given: the % may be the effect or the level left
# How it was run: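 Rats dosed orally; brain Aβ1-42 followed over 24 h, and the reduction in brain Aβ1-42 AUC integrated over 0–24 h was fitted to an indirect response PK/PD model.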
# [7] = Half life in cynomolgus monkey at 1 mg/kg, iv measured up to 24 hrs by LC-MS/MS analysis; type: ADME, organism-based, Macaca fascicularis; details: in vivo
# How it was run: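 Male Beagle dogs and male cynomolgus monkeys, 1 mg/kg by 5 min iv infusion in 9:1 PEG:EtOH, n=3.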
# [8] = Reduction in amyloid beta (1 to 42) secretion in brain in Harlan Sprague-Dawley rat at 10 mg/kg, po measured after 3 hrs relative to control; type: functional
# How it was run: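 Sprague–Dawley rats dosed 10 mg/kg po; brain Aβ1-42 measured 3 h postdose; n = 5.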
# [9] = Toxicity in rat assessed as stress at 100 mg/kg, po administered for 2 week; type: organism-based; details: in vivo, 336 h, time 2 weeks
# [10] = Hemodynamic activity in unconscious telemeterized rabbit assessed as decrease in heart rate at >= 10 mg/kg; type: ADME, organism-based, Oryctolagus cuniculus; details: in vivo
# [11] = Fraction unbound in Beagle dog plasma measured after 24 hrs by LC-MS/MS analysis; type: ADME, cell-free, Canis lupus familiaris
# [12] = Toxicity in Beagle dog assessed as hyperbilirubinemia at 150 mg/kg, po administered for 1 month; type: organism-based, Canis lupus familiaris; details: in vivo, 730 h, time 1 months
# How it was run: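 One-month oral toxicity study in dogs; high dose 150 mg/kg; bilirubin assessed.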
# [13] = Cardiotoxicity in unconscious telemeterized rabbit assessed as increase in QTcf time at 10 mg/kg; type: toxicity, organism-based, Oryctolagus cuniculus; details: in vivo
# [14] = Inhibition of amyloid beta (x to 42) secretion in human H4 cells overexpressing APP incubated for overnight by HTRF analysis; type: functional, cell-based
# Cytochrome P450 2C9 = Cytochrome P450 2C9 (Homo sapiens, UniProt P11712); test: Inhibition of CYP2C9 in human liver microsomes; type: ADME
# Cytochrome P450 2C9, sequence (P11712 whole entry): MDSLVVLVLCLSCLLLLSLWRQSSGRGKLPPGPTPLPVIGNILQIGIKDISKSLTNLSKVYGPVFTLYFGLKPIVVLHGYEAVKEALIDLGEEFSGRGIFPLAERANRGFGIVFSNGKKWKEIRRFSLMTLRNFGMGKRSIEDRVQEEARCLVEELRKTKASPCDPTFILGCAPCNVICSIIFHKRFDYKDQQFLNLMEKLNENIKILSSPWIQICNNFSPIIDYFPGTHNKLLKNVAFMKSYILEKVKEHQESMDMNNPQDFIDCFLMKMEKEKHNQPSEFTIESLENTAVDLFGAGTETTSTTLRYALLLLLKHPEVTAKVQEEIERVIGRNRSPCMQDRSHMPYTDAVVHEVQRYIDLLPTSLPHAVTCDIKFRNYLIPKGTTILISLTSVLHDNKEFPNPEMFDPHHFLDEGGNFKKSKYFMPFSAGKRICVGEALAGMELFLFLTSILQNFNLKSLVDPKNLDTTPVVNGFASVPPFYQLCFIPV
# [15] = molecular target: T2, UDP-glucuronosyltransferase 1A1 (Homo sapiens, UniProt P22309); test: Inhibition of human UGT1A1; type: ADME
# T2 sequence (P22309 whole entry): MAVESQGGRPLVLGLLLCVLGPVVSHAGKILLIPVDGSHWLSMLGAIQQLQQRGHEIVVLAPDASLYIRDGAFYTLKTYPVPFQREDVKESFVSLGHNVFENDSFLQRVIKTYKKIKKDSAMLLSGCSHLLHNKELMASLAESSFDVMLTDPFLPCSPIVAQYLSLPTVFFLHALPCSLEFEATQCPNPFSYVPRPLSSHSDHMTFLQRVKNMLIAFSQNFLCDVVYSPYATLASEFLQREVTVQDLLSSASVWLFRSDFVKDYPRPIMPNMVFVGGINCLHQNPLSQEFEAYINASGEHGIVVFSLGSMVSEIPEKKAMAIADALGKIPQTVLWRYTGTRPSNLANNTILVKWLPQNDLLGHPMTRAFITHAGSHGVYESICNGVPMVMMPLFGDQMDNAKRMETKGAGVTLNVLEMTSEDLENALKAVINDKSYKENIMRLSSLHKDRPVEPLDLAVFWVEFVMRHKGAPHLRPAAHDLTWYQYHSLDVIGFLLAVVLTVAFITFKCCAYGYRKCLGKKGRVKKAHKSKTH
# [16] = Metabolic stability in cynomolgus monkey assessed as half life incubated for 24 hrs by LC-MS/MS analysis; type: ADME, Macaca fascicularis
structure (smiles),measurement,setting,value
CNc1nc(Nc2ccc(-n3cnc(C)n3)c(OC)c2)nc2c1CC[C@H]2c1ccc(F)cc1,Ratio,[1],0.8
same,inhibition in vivo at 30 mg/kg,[2],81%
same,Activity,[3],Non-Toxic
same,inhibition,[4],Active
same,Fu,[5],1.3%
same,Vdss,[6],2.3 L/kg
same,IC50,Cytochrome P450 2C8,4500 nM
same,Activity,Brain,66%
same,t1/2,[7],2.9 h
same,inhibition in vivo at 10 mg/kg,[8],41%
same,Activity,[9],Non-Toxic
same,Activity,[10],Non-Toxic
same,Fu,[11],0.8%
same,Activity,[12],Toxic
same,Time,[13],3 ms
same,IC50,[14],5.5 nM
same,IC50,Cytochrome P450 2C9,7400 nM
same,IC50,[15],1400 nM
same,t1/2,[16],0.183 h
